# System: Mycobacterium tuberculosis
# Test: Antituberculosis activity against Mycobacterium tuberculosis H37Rv ATCC 27294 after 7 to 10 days by microplate alamar blue assay
# Type: functional
# Procedure, shortened: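 Microdilution in 96-well format. Test materials were incubated with virulent M. tuberculosis H37Rv for 7–10 days at 0.1 to 128 μg/mL. Growth was read fluorometrically with Alamar Blue. MIC90 and percent inhibition were calculated against a 1:10 dilution of the inoculum. Rifampin served as the positive control and DMSO as the negative control.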
row,Compound,MIC90 [µM]
1,CC(=O)O[C@@H]1CC[C@@]2(C)[C@@H]3C[C@@H]4[C@H]5C[C@@]3(CC[C@@H]2[C@@]1(C)C=O)C[C@@]45C,> 371
2,CC(=O)OC[C@]1(C)[C@H]2CC[C@@]34C[C@@H]5[C@@H](C[C@H]3[C@]2(C)CC[C@H]1O)[C@]5(C)C4,> 370
3,CC1(C)[C@H](O)CC[C@]2(C)[C@@H]1CC[C@@]13C[C@@H]4[C@@H](C[C@H]12)[C@]4(C(=O)O)C3,> 402
4,CC(=O)OC[C@@]1(C(=O)O)[C@H](OC(C)=O)CC[C@@]2(C)[C@@H]3C[C@@H]4[C@H]5C[C@@]3(CC[C@@H]21)C[C@@]45C,> 306
5,CC(=O)O[C@@H]1CC[C@]2(C)[C@H](CC[C@@]34C[C@@H]5[C@@H](C[C@H]32)[C@]5(C)C4)[C@@]1(C)CO,> 370
6,CC(=O)O[C@@H]1CC[C@]2(C)[C@H](CC[C@@]34C[C@@H]5[C@@H](C[C@H]32)[C@]5(C)C4)C1(C)C,337
7,CC1(C)CCC[C@]2(C)[C@@H]1CC[C@@]13C[C@@H]4[C@@H](C[C@H]12)[C@]4(C=O)C3,85
8,CC1(C)CCC[C@]2(C)[C@@H]1CC[C@@]13C[C@@H]4[C@@H](C[C@H]12)[C@]4(CO)C3,446
9,CC(=O)O[C@@H]1CC[C@@]2(C)[C@@H]3C[C@@H]4[C@H]5C[C@@]3(CC[C@@H]2[C@]1(C)C=O)C[C@@]45C,> 371
10,CC(=O)O[C@@H]1CC[C@]2(C)[C@H](CC[C@@]34C[C@@H]5[C@@H](C[C@H]32)[C@]5(C)C4)[C@]1(C)CO,171
11,CC1(C)[C@H](O)CC[C@]2(C)[C@@H]1CC[C@@]13C[C@@H]4[C@@H](C[C@H]12)[C@]4(C)C3,212
12,CC1(C)C(=O)CC[C@@]2(C)[C@@H]3C[C@@H]4[C@@H]5C[C@@]3(CC[C@@H]12)C[C@@]45C,173
13,CO[C@H]1/C=C/O[C@@]2(C)Oc3c(C)c(O)c4c(O)c(c(/C=N/N5CCN(C)CC5)c(O)c4c3C2=O)NC(=O)/C(C)=C\C=C\[C@H](C)[C@H](O)[C@@H](C)[C@@H](O)[C@@H](C)[C@H](OC(C)=O)[C@@H]1C [RIFAMPIN],< 0.15

# Reference: ChEMBL document CHEMBL1157103, “Structure and anti-TB activity of trachylobanes from the liverwort Jungermannia exsertifolia ssp. cordifolia” (2010)
